# Published values of several laboratories.
# Lines come from different studies, so protocols differ.
# Effect on: cell growth or viability
SMILES,cell line,method,tested at,time,quantity,result
CN1C(=O)c2ccccc2CCC(=O)c2ccccc21,L6,,,,IC50,> 380000 nM
COc1cc2c(cc1O)CCN(Cc1cc(Cl)c(OC)c(OC)c1)C2,CNSSF-539,SRB,,,GI50,365 nM
CC(=O)O[C@H]1C(=O)[C@@]2(C)[C@H]([C@H](OC(=O)c3ccccc3)[C@]3(O)C[C@H](OC(=O)[C@H](O)[C@@H](NC(=O)c4ccccc4)c4ccccc4)C(C)=C1C3(C)C)[C@]1(OC(C)=O)CO[C@@H]1C[C@@H]2O,GISTT1,resazurin,,72 h,IC50,210 nM
O=c1ncccn1[C@@H]1O[C@H](CO)[C@@H](O)[C@H]1O,MEC1,,,48 h,IC20,75000 nM
CC(C)C[C@H](NC(=O)[C@H](Cc1ccccc1)NC(=O)c1cnccn1)B(O)O,GISTT1,,,72 h,IC50,6 nM
CN(C)CCCn1c2c(c3ccncc3c1=O)C(=O)c1ccccc1-2,CNSSF-539,SRB,,,GI50,708 nM
COc1cc2c(cc1O)CCN(Cc1cc(Br)c(OC)c(OC)c1)C2,CNSSF-539,SRB,,,GI50,177 nM
O=C1CCc2ccccc2C(=O)c2ccccc2N1,L6,,,,IC50,230000 nM
CCOC(=O)n1ccn(C)c1=S,GISTT1,resazurin,,72 h,IC50,< 70 nM
O=C1CCc2c(O)cccc2C(=O)Nc2ccccc21,L6,,,,IC50,210000 nM
CC(=O)Nc1cccc(-n2c(=O)n(C3CC3)c(=O)c3c(Nc4ccc(I)cc4F)n(C)c(=O)c(C)c32)c1,SW1417,resazurin,780 pM,72 h,viability,99.6%
O=C1Nc2ccc(C(=O)N3CCOCC3)cc2C(=O)CCc2ccccc21,L6,,,,IC50,> 270000 nM
COc1cc2c(cc1OS(N)(=O)=O)CCN(Cc1cc(Cl)c(OC)c(OC)c1)C2,CNSSF-539,SRB,,,GI50,19 nM
